The structures appear in SMILES notation.

Series [1] concerns Vaccinia virus. Nature of the series: Antiviral activity against Vaccinia virus Copenhagen infected in African green monkey Vero cells assessed as reduction in cell survival incubated for 4 days by neutral red dye based colorimetric analysis. As to conditions: Orthopoxvirus vaccinia, 96 h. The series is classed as functional, organism-based.
Series [2] in a line: Selectivity index, ratio of CC50 for African green monkey Vero cells to IC50 for Vaccinia virus Copenhagen infected in African green monkey Vero cells assessed as reduction in cell survival incubated for 4 days by neutral dye based colorimetric analysis. The series is classed as toxicity. As to conditions: read-out: Ratio CC50/IC50.
The nature of series [3]: Cytotoxicity against African green monkey Vero cells assessed as […]. The series is classed as cell-based. As to conditions: chlorocebus sabaeus. Summed up: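 Uninfected Vero monolayers in DMEM with 2% serum, given 8 three-fold compound dilutions starting at 1, 10 or 100 μg ml–1. Cell viability read by neutral red uptake: dye 1.5 h, washes, lysis, OD. CC50, the concentration causing 50% cell death, calculated from OD values.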

In the next series the test system is Cowpox virus. Nature of the series: Antiviral activity against Cowpox virus Grishak infected in African green monkey Vero cells assessed as reduction in cell survival incubated for 4 days by neutral red dye based colorimetric analysis. The class given is functional, organism-based. Particulars: 96 h.
The next series relates to Ectromelia virus. Nature of the series: Antiviral activity against Ectromelia virus K-1 infected in African green monkey Vero cells assessed as reduction in cell survival incubated for 4 days by neutral red dye based colorimetric analysis. The series is classed as functional. Particulars: K-1, Vero, 96 h.
Series [4] can be described thus: Selectivity index, ratio of CC50 for African green monkey Vero cells to IC50 for Ectromelia virus K-1 infected in African green monkey Vero cells assessed as reduction in cell survival incubated for 4 days by neutral dye based colorimetric analysis. As to conditions: read-out: Ratio CC50/IC50. The class given is toxicity.
Series [5] can be described thus: Selectivity index, ratio of CC50 for African green monkey Vero cells to IC50 for Cowpox virus Grishak infected in African green monkey Vero cells assessed as reduction in cell survival incubated for 4 days by neutral dye based colorimetric analysis. The class given is toxicity. Particulars: read-out: Ratio CC50/IC50.
The test system of series [6] is Vaccinia virus. The series is described as follows: Antiviral activity against Vaccinia virus assessed as reduction in viral reproduction at 2 ug/ml after 3 hrs relative to control. The series is classed as functional, Orthopoxvirus vaccinia. Details: scale not given: the % may be the effect or the level left. As to conditions: dose 2 µg/ml.
The test system of series [7] is Vaccinia virus. Nature of the series: Antiviral activity against Vaccinia virus assessed as reduction in viral reproduction at 2 ug/ml relative to control. The class given is functional, Orthopoxvirus vaccinia. Details: scale not given: the % may be the effect or the level left. As to conditions: dose 2 µg/ml.
Series [8] deals with Vaccinia virus. The series is described as follows: Antiviral activity against Vaccinia virus. The class given is functional, organism-based. As to conditions: Orthopoxvirus vaccinia.

By IC50 is commonly meant the midpoint of a concentration-inhibition curve. In general, CC50 refers to the concentration that lowers cell viability or growth by half. As for `CC1(C)[C@@H]2CC[C@@]1(C)[C@H](NC(=O)C13CC4CC(CC(C4)C1)C3)C2`, in the series on Vaccinia virus [1], the half-maximal inhibitory concentration (IC50) came out at 10.6 µM. Besides, the selectivity ratio at 96 h in series [2] turned out to be 30. Also, the 50% cytotoxic concentration (CC50) in series [3] was 317 µM.

As for `CC(C)=CCCC(C)CC(=O)NC12CC3CC(CC(C3)C1)C2` (centres undefined), the IC50 with Vaccinia virus [1] was found to be 3.1 µM. Moreover, the selectivity ratio at 96 h in series [2] worked out at 12. For the same molecule, the CC50 in series [3] is 37 µM.

With `CC(C)=CCC/C(C)=C/CNC(=O)C12CC3CC(CC(C3)C1)C2`, the IC50 in the series on Vaccinia virus [1] is 5.9 µM. The selectivity ratio at 96 h in series [2] was found to be 3. Also, the CC50 in [3] was determined as 18.9 µM.

Turning to `CC1(C)[C@H]2CC=C(C(=O)NC3C4CC5CC(C4)CC3C5)[C@@H]1C2` (some centres undefined), the half-inhibitory concentration (IC50) came out at 7.2 µM in the series with Cowpox virus, 2.5 µM in the series on Vaccinia virus [1] and 1.7 µM with Ectromelia virus. The selectivity ratio at 96 h in [4] stood at 477; in [2], 325; in series [5], 113. The 50% cytotoxic concentration (CC50) in series [3] worked out at 812 µM.

With `CC1(C)[C@H]2CC=C(C(=O)NC34CC5CC(CC(C5)C3)C4)[C@@H]1C2`, in the series on Vaccinia virus [1], the IC50 amounted to 0.7 µM. Also, the selectivity ratio at 96 h in series [2] amounted to 11. Further, in series [3], the cytotoxic concentration (CC50) came out at 7.9 µM.

In the case of `CC(C)CCCC(C)CCNC(=O)C12CC3CC(CC(C3)C1)C2` (centres undefined), in series [3], the CC50 was 17.3 µM.

For the molecule `CC1(C)[C@@H]2CC[C@@]1(CS(=O)(=O)NC13CC4CC(CC(C4)C1)C3)C(=O)C2`, the half-inhibitory concentration (IC50) with Vaccinia virus [1] turned out to be 2.3 µM. Besides, the selectivity ratio at 96 h in [2] amounted to 71. For the same molecule, the CC50 in series [3] came out at 164 µM.

Consider `O=C1Nc2ccccc2/C1=N\NC(=S)NC1C2CC3CC(C2)CC1C3` (centres undefined), for which the Activity with Vaccinia virus [6] is on record as 42%.

As for `C=C(C)[C@@H]1CC=C(CNC(=O)C23CC4CC(CC(C4)C2)C3)CC1`, the IC50 in the series on Vaccinia virus [1] was found to be 12.3 µM. Moreover, the selectivity ratio at 96 h in series [2] was found to be 26. The CC50 in series [3] is 319 µM.

With `CC(C)=CCCC(C)CC(=O)NC1C2CC3CC(C2)CC1C3` (centres undefined), the 50% inhibitory concentration (IC50) with Vaccinia virus [1] stood at 14.8 µM. In addition, in series [2], the selectivity ratio at 96 h worked out at 22. Moreover, the CC50 in series [3] worked out at 330 µM.

`CC(C)=CCC/C(C)=C\CNC(=O)C12CC3CC(CC(C3)C1)C2`: the CC50 in series [3] is 12.9 µM.

For `CC1(C)[C@@H]2CC[C@@]1(CS(=O)(=O)NC1C3CC4CC(C3)CC1C4)C(=O)C2` (some centres undefined), the concentration for half-maximal inhibition (IC50) in the series on Vaccinia virus [1] came out at 0.6 µM. Further, the selectivity ratio at 96 h in [2] came out at 160. For the same molecule, the CC50 in [3] was determined as 95.8 µM.

For `O=C(NC12CC3CC(CC(C3)C1)C2)C(c1ccccc1)c1ccccc1`, the Activity with Vaccinia virus [7] was found to be 72%.

In the case of `Nc1ccn(C[C@@H](CO)OCP(=O)(O)O)c(=O)n1` [CIDOFOVIR], the selectivity ratio at 96 h in series [2] was found to be 12.

As for `CC1=CC[C@H](CCNC(=O)C23CC4CC(CC(C4)C2)C3)C1(C)C`, the IC50 in the series on Vaccinia virus [1] was 2.5 µM. Moreover, the selectivity ratio at 96 h in series [2] came to 126. In addition, the 50% cytotoxic concentration (CC50) in series [3] was 317 µM.

For the molecule `CC1(C)[C@H]2CC[C@]1(C)[C@H](OC(=O)CCN1CCOCC1)C2`, in the series on Vaccinia virus [8], half-maximal inhibition (IC50) required 3.5 µM.

Regarding `CC1(C)[C@H]2CC[C@](C)(C2)[C@H]1NC(=O)C12CC3CC(CC(C3)C1)C2`, the 50% inhibitory concentration (IC50) in the series with Vaccinia virus [1] turned out to be 14.4 µM. Besides, the selectivity ratio at 96 h in [2] worked out at 22. In addition, the half-maximal cytotoxic concentration (CC50) in series [3] stood at 317 µM.

`CC1(C)[C@H]2CC=C(CCNC(=O)C3C4CC5CC(C4)CC3C5)[C@@H]1C2` (some centres undefined): the IC50 was found to be 12.5 µM in the series on Cowpox virus, 4.4 µM with Vaccinia virus [1] and 9.5 µM in the series with Ectromelia virus. Further, the selectivity ratio at 96 h in [4] turned out to be 39; in series [2], 85; in series [5] it was 30. Also, the CC50 in [3] came out at 372 µM.

In the series on Vaccinia virus [8], `CC1CCN(CC(=O)N[C@@H]2C[C@H]3CC[C@]2(C)C3(C)C)CC1` displayed a 50% inhibitory concentration (IC50) of 2.5 µM.

Turning to `CC(C)=CCC[C@H](C)CCNC(=O)C12CC3CC(CC(C3)C1)C2`, in the series with Vaccinia virus [1], the IC50 turned out to be 3.6 µM. In addition, the selectivity ratio at 96 h in series [2] is 5. The CC50 in series [3] was 18.1 µM.

For the molecule `CC1(C)[C@H]2CC=C(CCNC(=O)C34CC5CC(CC(C5)C3)C4)[C@@H]1C2`, the figures for the IC50 in the series with Cowpox virus, in the series with Vaccinia virus [1] and in the series on Ectromelia virus were 4.1 µM, 1.8 µM and 1.6 µM, respectively. Further, the selectivity ratio at 96 h in series [4] was 469; in [2], 417; in [5], 183. Besides, the CC50 in series [3] was found to be 750 µM.

Consider `CC1(C)[C@H]2CC=C(CNC(=O)C34CC5CC(CC(C5)C3)C4)[C@@H]1C2`, for which the results for the concentration for half-maximal inhibition (IC50) in the series with Cowpox virus, in the series on Vaccinia virus [1] and with Ectromelia virus were 4.7 µM, 1.7 µM and 2.7 µM, respectively. Besides, the selectivity ratio at 96 h in series [4] was determined as 707; in series [2], 1120; in [5] it was 406. Besides, the CC50 in [3] is 1910 µM.

As for `CC1(C)[C@H]2CC=C(CNC(=O)C3C4CC5CC(C4)CC3C5)[C@@H]1C2` (some centres undefined), the figures for the IC50 with Cowpox virus, in the series on Vaccinia virus [1] and in the series with Ectromelia virus were 15 µM, 4.6 µM and 12.6 µM, respectively. In addition, the selectivity ratio at 96 h in [4] was 97; in series [2], 267; in [5] it was 82. The half-maximal cytotoxic concentration (CC50) in [3] was 1230 µM.

Take `O=C(NN1C(=O)C2C3C=CC(C4CC34)C2C1=O)c1ccc(C(F)(F)F)cc1` (centres undefined): the IC50 in the series with Vaccinia virus [1] was 0.01 µM. For the same molecule, the selectivity ratio at 96 h in [2] was 128000. Further, the CC50 in [3] came to 1280 µM.

Turning to `CC1=CC[C@H](CCNC(=O)C2C3CC4CC(C3)CC2C4)C1(C)C` (some centres undefined), in the series with Vaccinia virus [1], the IC50 came out at 2.6 µM. In addition, the selectivity ratio at 96 h in series [2] came out at 122. The CC50 in series [3] was 317 µM.

For `CC(C)CCCC(C)CCNC(=O)C1C2CC3CC(C2)CC1C3` (centres undefined), the IC50 in the series on Vaccinia virus [1] came out at 2.8 µM. Besides, the selectivity ratio at 96 h in [2] was 5. Also, the CC50 in [3] was 13.7 µM.

These data come from ChEMBL document CHEMBL4699424, “New chemical agents based on adamantane-monoterpene conjugates against orthopoxvirus infections” (RSC Med Chem, 2020).
